Results taken from ChEMBL document CHEMBL3853270, “Influence of Birch Bark Triterpenes on Keratinocytes and Fibroblasts from Diabetic and Nondiabetic Donors” (2016).
Activity calls are given as the source filed them.

Assays:
Fibroblast [1] = assay: Induction of shape change of actin cytoskeleton in human diabetic primary fibroblasts at 10 nM after 2 hrs by rhodamine phalloidin-staining based fluorescence microscopic analysis; type: functional
Fibroblast [2] = assay: Induction of shape change of actin cytoskeleton in human non-diabetic primary fibroblasts at 10 nM after 2 hrs by rhodamine phalloidin-staining based fluorescence microscopic analysis; type: functional
Keratinocyte = assay: Effect on actin cytoskeleton in human diabetic primary keratinocytes assessed as formation of cellular protrusions at 10 nM after 2 hrs by rhodamine phalloidin-staining based fluorescence microscopic analysis; type: functional
In short: (§1)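 Subconfluent cells on glass coverslips, collagen type I coated for fibroblasts; keratinocytes starved 2 days before stimulation. Exposure 2 h, then rhodamine-phalloidin staining (1:25 in PBS) and fluorescence microscopy. Controls were DMSO as solvent and PDGF (fibroblasts) or CNF1 (keratinocytes). Where used, p38-MAPK inhibitor LN 950 (100 nM) was added 30 min beforehand.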

Fibroblast [3] = assay: Effect on actin cytoskeleton in human diabetic primary fibroblasts assessed as formation of thin elongated cellular body at 10 nM after 2 hrs by rhodamine phalloidin-staining based fluorescence microscopic analysis; type: functional; in short: as §1
Fibroblast [4] = assay: Effect on actin cytoskeleton in human non-diabetic primary fibroblasts assessed as formation of thin elongated cellular body at 10 nM after 2 hrs by rhodamine phalloidin-staining based fluorescence microscopic analysis; type: functional; in short: as §1
Fibroblast [5] = assay: Effect on actin cytoskeleton in human non-diabetic primary fibroblasts assessed as formation of thin elongated cellular body at 10 nM after 2 hrs in presence of p-38 MAPK inhibitor LN 950 by rhodamine phalloidin-staining based fluorescence microscopic analysis; type: functional; in short: as §1
[6] = molecular target: Transforming protein RhoA (Homo sapiens) (UniProt P61586); assay: Activation of RhoA in human diabetic primary keratinocytes at 10 nM after 3 hrs by immunoblot method
In short: (§2)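 Keratinocytes from a diabetic adult donor; incubation 3 h for RhoA, 20 min for Cdc42 and Rac1. Lysates made in glycerol/Tris pH 7.4/NaCl/NP-40/MgCl2/PMSF buffer, spun at 4 °C. Active GTP-bound form pulled down on glutathione-sepharose with GST-Rhotekin (RhoA) or GST-PAK (Cdc42, Rac1) for 1 h at 4 °C. Total and pulled-down protein read by immunoblot with ECL; n = 3.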

[7] = molecular target: Cell division control protein 42 homolog (Homo sapiens) (UniProt P60953); assay: Activation of Cdc42 in human diabetic primary keratinocytes at 10 nM after 20 mins by immunoblot method; in short: as §2
[8] = molecular target: Ras-related C3 botulinum toxin substrate 1 (Homo sapiens) (UniProt P63000); assay: Activation of Rac1 in human diabetic primary keratinocytes at 10 nM after 20 mins by immunoblot method
In short: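 Primary keratinocytes from a diabetic adult donor (NHK-d), exposed 20 min. Lysed in glycerol/Tris pH 7.4/NaCl/NP-40/MgCl2/PMSF buffer and cleared at 4 °C. Supernatant incubated 1 h at 4 °C with glutathione-sepharose beads carrying GST-PAK to pull down active GTP-bound Rac1. Blotted on a 13% gel, probed with anti-Rac1 (1:2.000) and detected by ECL; total Rac1 also measured. CNF1 (2 nM) positive control, n = 3.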

Measured: Activity

Cell division control protein 42 homolog (Homo sapiens), sequence (P60953 whole entry, looked up): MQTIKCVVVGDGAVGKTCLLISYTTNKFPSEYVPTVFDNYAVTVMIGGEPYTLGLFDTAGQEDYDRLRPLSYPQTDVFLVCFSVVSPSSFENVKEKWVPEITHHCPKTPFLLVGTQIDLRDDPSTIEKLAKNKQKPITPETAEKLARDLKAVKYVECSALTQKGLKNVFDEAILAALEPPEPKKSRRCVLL
Transforming protein RhoA (Homo sapiens), sequence (P61586 whole entry): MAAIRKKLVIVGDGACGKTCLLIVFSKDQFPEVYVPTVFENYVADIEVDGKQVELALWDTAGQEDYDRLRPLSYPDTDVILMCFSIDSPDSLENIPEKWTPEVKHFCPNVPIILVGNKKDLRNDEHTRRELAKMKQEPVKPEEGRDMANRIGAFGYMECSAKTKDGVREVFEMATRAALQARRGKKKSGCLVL

C=C(C)[C@@H]1CC[C@]2(C(=O)O)CC[C@]3(C)[C@H](CC[C@@H]4[C@@]5(C)CC[C@H](O)C(C)(C)[C@@H]5CC[C@]43C)[C@@H]12
active: Fibroblast [1] | Fibroblast [2]

C=C(C)[C@@H]1CC[C@]2(C)CC[C@]3(C)[C@H](CC[C@@H]4[C@@]5(C)CC[C@H](O)C(C)(C)[C@@H]5CC[C@]43C)[C@@H]12
not listed: Fibroblast [1] | Fibroblast [2]
active: all other assays above
